# Measles CPE – protection of cells from measles virus; Measles virus-infected cells, CPE protection, absorbance; protection (pct of control), % at 4 µM; AID 841; 1.5% of 140,000 active; in the data active = protection mostly above about 24%, no sharp cut-off; inactive = mostly below about 26%
# Insulin prom inh – TRM-6 insulin promoter activity inhibition; TRM-6 cells (human fetal islet line), insulin promoter-eGFP reporter, imaging; reporter expression induced with tamoxifen; inhibition, % at 2 µM; 0.9% of 130,000 active;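 active = inhibition above the mean plus 3 SD, with well images judged a real hit on visual review, cut at about 60% in these data, passing the limit was not always enough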
# Yeast growth inh – yeast BB579 growth reduction in restrictive medium; S. cerevisiae BB579 growth, OD615, 48 h; AID 804; 0.51% of 140,000 active; inhibition, % at 10 µM;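 active = inhibition above a set limit, 3 SD over the mean compound inhibition, cut at about 44% in these data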
#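 controls = amphotericin B 10 µg/mL, positive | assay system = DeaD yeast strain BB579 | schedule = 48 h compound exposure at 30 °C after 4 h preincubation | detection = OD615 turbidity measurement | medium = restrictive CSMM-D medium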
# Yeast lifespan up – extends the lifespan of yeast | S. cerevisiae growth with nicotinamide, OD615; deaD strain in restrictive glucose medium | inhibition of the nicotinamide effect, % at 10 µM | 0.68% of 130,000 active;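 active = inhibition above a set limit, placed 3 SD over the median of all compounds, cut at about 26% in these data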;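 note: 0% = nicotinamide-treated wells and 100% = cells grown without nicotinamide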
#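 Measured by: optical density (absorbance) at 615 nm; System: modified budding yeast, DeaD strain; Medium: restrictive CSMM-D dextrose medium; Timing: 4 h preincubation then 48 h treatment at 30 °C.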
# RAM network inh – yeast RAM network inhibition; S. cerevisiae dse1pr::URA3 reporter, 5-FOA growth OD615, 2 d; analog-sensitive cbk1-as2 kinase mutant strain; inhibition, % at 50 µM; 1.8% of 190,000 active; AID 868;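 active = inhibition above a set limit, 3 SD over mean compound inhibition, cut at about 8.4% in these data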;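 note: 0% = DMSO-only wells with no growth and 100% = 10 µM 1-NA-PP1 full growth; inhibition rescues growth on 5-FOA so higher OD means more RAM inhibition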
# MDM2 E3 inh – inhibitors of human Mdm2 E3 ubiquitin ligase. signal enhancement, % at 5 µM. 0.11% of 210,000 active. cell-based MDM2 ubiquitination luciferase reporter, 2 h; 0 = plate control, 100 = twice control, blank-subtracted. Q00987;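 active = signal enhancement of 30% or more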;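 note: luminescence tracks abundance of the self-degrading MDM2-luciferase fusion protein; higher signal means inhibition of MDM2 E3 ligase activity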
# Target sequence (Q00987 whole entry, looked up, the tested form may be a part): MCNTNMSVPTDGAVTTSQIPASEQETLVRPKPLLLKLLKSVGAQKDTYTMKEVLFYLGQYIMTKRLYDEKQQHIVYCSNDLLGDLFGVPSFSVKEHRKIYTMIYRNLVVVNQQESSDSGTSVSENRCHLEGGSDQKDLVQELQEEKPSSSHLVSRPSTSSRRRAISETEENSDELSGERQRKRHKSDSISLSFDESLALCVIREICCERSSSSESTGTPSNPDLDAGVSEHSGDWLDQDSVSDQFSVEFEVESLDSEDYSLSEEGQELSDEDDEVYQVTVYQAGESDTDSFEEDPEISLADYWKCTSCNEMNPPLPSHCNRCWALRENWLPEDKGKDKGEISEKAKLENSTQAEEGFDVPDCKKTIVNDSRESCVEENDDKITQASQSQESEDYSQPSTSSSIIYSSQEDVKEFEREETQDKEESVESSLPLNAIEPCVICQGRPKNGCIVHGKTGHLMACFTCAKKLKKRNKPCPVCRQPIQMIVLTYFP
#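 Material: stable MDM2–luciferase fusion reporter cells / Quantity: 2000 cells/well / Dosing: single 5 µM compound dose, 0.2% final DMSO / Buffer or medium: DMEM / Schedule: 4 h cell settling then 2 h compound exposure, 37 °C / Detection: luminescence with SteadyLite reagent, 15 min at room temperature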
# RAM efflux-def – restores 5-FOA growth of efflux-deficient yeast; shares compounds with RAM network inh; S. cerevisiae efflux-deficient reporter strain, 5-FOA growth OD615, 2 days; max inhibition, %; 1,200 tested, under 10 active; AID 1305; call rule not given here;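 note: plate controls were vehicle for no effect and reference inhibitor for full effect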
# Starred values were filed as active, the others as inactive; . = no result shown. Only some compounds are listed: those with a hit (about 4% of all), similar ones and a draw of the others.
SMILES,Measles CPE,Insulin prom inh,Yeast growth inh,Yeast lifespan up,RAM network inh,MDM2 E3 inh,RAM efflux-def
CCCCCCCSc1nc(N)cc(=O)[nH]1,8,28,16,-13,1,9,.
CCOc1ccc(NC(=S)N(C)C)cc1,.,.,.,.,.,-8,.
O=C(Nc1ccccc1-c1nnc(SCc2ccccc2Cl)o1)c1ccccc1,6,12,-16,-6,12*,-11,3
COc1cc(NS(=O)(=O)c2ccc(Nc3nc(-c4ccccc4)cs3)cc2)nc(OC)n1,10,3,-33,3,11*,-2,2
COC(=O)CSc1nc(N2CCCCC2)c2c(c1C#N)CCCC2,30,7,-24,-11,14*,-8,1
O=C(NCCc1nc(-c2ccccc2)cs1)c1ccc(Br)cc1,5,-4,-45,-6,4,11,.
Cc1c(Cl)cn2c(=O)cc(CN3CCN(c4ccc(F)cc4)CC3)nc2c1Cl,.,.,.,.,0,-13,.
COC(=O)Cn1c2ccc(F)cc2c2nc(C)sc21,18,.,-26,-15,0,-14,.
CC(C)=C1SC(N2CCN(c3ccc(C)cc3)CC2)=NC1=O,5,31,-34,.,2,5,.
CC(NC(=O)COC(=O)/C(=C/c1cccs1)c1cccs1)c1ccccc1 (stereo not drawn),16,-17,-44,4,14*,-9,1
N#Cc1ccccc1Cn1c(=O)n(C2CCCC2)c(=O)c2ccccc21,9,-16,-36,0,0,-7,.
O=C(COC(=O)c1ccc(CSc2ccc(Cl)cc2)cc1)Nc1ccccc1,23,.,-48,10,11*,-11,2
CCCCc1ccc(/C=C2\C(=O)c3ccccc3C(O)=C2C(=O)OCC)cc1,9,.,-55,18,14*,-8,8
CN(c1ccc(C(=O)NCCSCc2ccc(Cl)cc2)cc1)S(=O)(=O)c1ccccc1,6,-16,-46,6,20*,0,3
O=C(CSc1nnc(Cc2cccs2)n1Cc1ccco1)Nc1cccc(Cl)c1,27,-16,-32,-16,3,-15,.
CC(=O)c1c(C)oc2ccc(N(C(C)=O)S(=O)(=O)c3cccc([N+](=O)[O-])c3)cc12,.,.,.,.,4,-8,.
Cc1ccc(C(c2nnnn2C2CCCC2)N2CCc3ccccc32)cc1 (stereo not drawn),15,.,-45,-7,12*,-2,4
CCCOc1ccc(N2C(=O)CC(N(CCc3ccccc3)C(=O)c3ccccc3)C2=O)cc1 (stereo not drawn),.,.,.,.,12*,-20,1
CCSc1ccc(-c2nn(-c3ccccc3)cc2/C=C(/C#N)C(=O)NC)cc1,16,55,-19,3,4,-6,.
CCOc1ccccc1NC(=O)C(OC(=O)c1cc(C)oc1C)c1ccccc1 (stereo not drawn),16,-6,-28,0,14*,1,5
COc1ccc(/C=C/C(=O)C2(O)CCCCC2)cc1OC,.,.,.,.,1,-16,.
Cc1ccc(CSCCNC(=O)c2ccc(N(C)S(=O)(=O)c3ccccc3)cc2)cc1,11,-38,-57,6,18*,3,4
Oc1c(Br)cc(Br)cc1C=NCc1ccccc1,.,.,.,.,-1,-26,.
O=C(C1=C[C@H](c2csc3ccccc23)C[C@H](OCc2ccc(CO)cc2)O1)N1CCOCC1,.,.,.,.,14*,.,1
c1cc2c3c(cccc3c1)C(N1CCN(C3=Nc4cccc5cccc3c45)CC1)=N2,.,7,.,.,.,.,.
COCCNC(=O)C(c1ccc(F)cc1)N(C(=O)CCC(=O)Nc1nccs1)c1ccc(C)cc1 (stereo not drawn),.,.,.,.,12*,4,2
COc1ccccc1-c1ccc(/C=C2/C=C(CC(C)C)OC2=O)o1,3,29,-36,6,14*,-12,10
CCN=C1S/C(=C\c2cc(OCC)c(O)cc2Br)C(=O)N1CC,3,50,-43,2,12*,11,3
